Results published in ChEMBL document CHEMBL1806481, “Synthesis and anti-inflammatory activity of novel biscoumarin-chalcone hybrids” (Bioorg Med Chem Lett, 2011).
Active and inactive are the calls of the source. The calls are words filed in the database; no cut-off is given here.

Assays:
[1] = Antioxidant activity assessed as inhibition of xanthine-xanthine oxidase generated superoxide anion radical production assessed as formazone formation at 20 ug/ml after 30 mins by spectrophotometric analysis; assay type: functional
Outline: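 Reaction mixtures in phosphate buffer incubated at 37 °C for 30 min, then stopped with 0.5 mL glacial acetic acid. Superoxide quantified as formazone formed (nmol/min), read spectrophotometrically. Mean SD of six values.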

Rattus norvegicus [2] = assay: Toxicity in albino rat at 100 mg/kg, po by autopsy; assay type: organism-based; parameters: dose 100 mg/kg, route oral; settings: in vivo
[3] = Toxicity in albino rat assessed as survival at 100 mg/kg, po; assay type: organism-based; parameters: dose 100 mg/kg, route oral; settings: in vivo, read-out: Activity
Outline: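 Albino rats were dosed orally in the carrageenin hind-paw oedema study. Survival was recorded, and animals were examined macroscopically and by autopsy.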

Rattus norvegicus [4] = assay: Antiinflammatory activity in albino rat assessed as inhibition of carrageenin-induced paw oedema at 100 mg/kg, po after 3 hrs by plethysmographic analysis relative to control; assay type: functional
Outline: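 Rats received 100 mg/kg po. Oedema was induced by subplantar injection of 0.1 ml of 1% carrageenin into one hind paw. Paw volume was measured plethysmographically immediately after the injection and at 3 h. The volume difference gave the oedema, and percent inhibition was calculated against the control group. Ibuprofen was the reference at an equivalent dose.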

Rattus norvegicus [5] = assay: Toxicity in albino rat at 100 mg/kg, po by macroscopic analysis; settings: in vivo
[6] = Antiinflammatory activity in whole blood assessed as inhibition of LPS-induced TNFalpha production at 400 ug/ml; assay type: functional
[7] = Antiinflammatory activity in whole blood assessed as inhibition of LPS-induced TNFalpha production; assay type: functional, tissue-based
[8] = Antiinflammatory activity in whole blood assessed as inhibition of LPS-induced TNFalpha production at 200 ug/ml; assay type: functional
[9] = Antioxidant activity assessed as inhibition of xanthine-xanthine oxidase generated superoxide anion radical production assessed as formazone formation at 200 ug/ml after 30 mins by spectrophotometric analysis; assay type: functional
Outline: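 Superoxide generation was run with and without compound at 200 µg/mL. Fractions were sonicated in phosphate buffer, and mixtures were incubated at 37 °C for 30 min. The reaction was stopped with glacial acetic acid, and formazone formed was measured spectrophotometrically. Allopurinol was the standard, and values are mean SD of six.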

[10] = Antioxidant activity assessed as inhibition non-enzymatic reactants generated hydroxyl radical production at 200 ug/ml after 90 mins by spectrophotometry; assay type: functional
Outline: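 Hydroxyl radicals were generated non-enzymatically from deoxyribose (2.8 mM), FeSO4·7H2O (2 mM), sodium ascorbate (2.0 mM) and H2O2 (2.8 mM) in 50 mM KH2PO4 buffer, pH 7.4. Final volume was 2.5 mL, with or without test compound at 200 µg/mL. Mixtures were incubated at 37 °C for 90 min, MDA formed was measured, and mannitol was the standard. Values are mean SD of six.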

[11] = Antioxidant activity assessed as inhibition microsomal lipid peroxidation at 200 ug/ml by thiobarbituric acid test; assay type: functional; settings: Microsome
Outline: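 Microsomal lipid peroxidation was measured with compound at 200 µg/mL and read as nmol MDA formed per mg protein. α-Tocopherol at 100 µg/mL was the standard. Values are mean SD of six.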

[12] = Antioxidant activity assessed as inhibition microsomal lipid peroxidation at 100 ug/ml by thiobarbituric acid test; assay type: functional; settings: Microsome
[13] = Antioxidant activity assessed as inhibition non-enzymatic reactants generated hydroxyl radical production at 100 ug/ml after 90 mins by spectrophotometry; assay type: functional

## Oc1ncnc2[nH]ncc12
[1]
  inhibition: 42%

## COC(=O)c1cc2cc(/C=C/C(=O)c3cccs3)c3c(ccc4c(C)cc(=O)oc43)c2oc1=O
Rattus norvegicus [2]
  Activity: Non-toxic
[3]
  survival: 80%
Rattus norvegicus [4]
  inhibition in vivo at 100 mg/kg: 3.5%
Rattus norvegicus [5]
  Activity: Non-toxic

## CC(=O)c1cc2cc(/C=C/C(=O)c3ccc(C)cc3)c3c(ccc4c(C)cc(=O)oc43)c2oc1=O
[6]
  inhibition at 400 µg/mL: 47%
[7]
  inhibition: Dose-dependent effect
[8]
  inhibition at 200 µg/mL: 33%
Rattus norvegicus [4]
  inhibition in vivo at 100 mg/kg: 29%

## CCOC(=O)c1cc2cc(/C=C/C(=O)c3cccs3)c3c(ccc4c(C)cc(=O)oc43)c2oc1=O
Rattus norvegicus [2]
  Activity: Non-toxic
[9]
  inhibition: 24%
[3]
  survival: 80%
Rattus norvegicus [4]
  inhibition in vivo at 100 mg/kg: 8.77%
Rattus norvegicus [5]
  Activity: Non-toxic
[10]
  inhibition: 26%
[11]
  inhibition: 27%

## COC(=O)c1cc2cc(/C=C/C(=O)c3ccc(C)cc3)c3c(ccc4c(C)cc(=O)oc43)c2oc1=O
Rattus norvegicus [4]
  inhibition: inactive

## CCOC(=O)c1cc2cc(/C=C/C(=O)c3ccco3)c3c(ccc4c(C)cc(=O)oc43)c2oc1=O
Rattus norvegicus [2]
  Activity: Non-toxic
[9]
  inhibition: 30%
[3]
  survival: 80%
Rattus norvegicus [4]
  inhibition in vivo at 100 mg/kg: 13%
Rattus norvegicus [5]
  Activity: Non-toxic
[10]
  inhibition: 21%
[11]
  inhibition: 24%

## COC(=O)c1cc2cc(/C=C/C(=O)c3ccco3)c3c(ccc4c(C)cc(=O)oc43)c2oc1=O
Rattus norvegicus [4]
  inhibition: inactive

## CC(=O)c1cc2cc(/C=C/C(=O)c3ccco3)c3c(ccc4c(C)cc(=O)oc43)c2oc1=O
[6]
  inhibition at 400 µg/mL: 43%
[7]
  inhibition: Dose-dependent effect
[8]
  inhibition at 200 µg/mL: 25%
Rattus norvegicus [4]
  inhibition in vivo at 100 mg/kg: 26%

## CCOC(=O)c1cc2cc(/C=C/C(=O)c3ccccc3)c3c(ccc4c(C)cc(=O)oc43)c2oc1=O
Rattus norvegicus [4]
  inhibition: inactive

## Cc1c(C)c2c(c(C)c1O)CC[C@@](C)(CCC[C@H](C)CCC[C@H](C)CCCC(C)C)O2
[12]
  inhibition: 41%

## OC[C@@H](O)[C@@H](O)[C@H](O)[C@H](O)CO
[13]
  inhibition: 40%

## COC(=O)c1cc2cc(/C=C/C(=O)c3ccccc3)c3c(ccc4c(C)cc(=O)oc43)c2oc1=O
[6]
  inhibition at 400 µg/mL: 21%
[7]
  inhibition: Dose-dependent effect
[9]
  inhibition: 29%
[8]
  inhibition at 200 µg/mL: 4%
Rattus norvegicus [4]
  inhibition in vivo at 100 mg/kg: 33%
[10]
  inhibition: 27%
[11]
  inhibition: 23%

## CCOC(=O)c1cc2cc(/C=C/C(=O)c3ccc(C)cc3)c3c(ccc4c(C)cc(=O)oc43)c2oc1=O
Rattus norvegicus [4]
  inhibition: inactive

## CC(C)Cc1ccc(C(C)C(=O)O)cc1 (stereo unspecified) [IBUPROFEN]
Rattus norvegicus [4]
  inhibition in vivo at 100 mg/kg: 59.5%
